Consider 4 molecules from ChEMBL document CHEMBL2062515, “Synthesis and evaluation of novel radioligands for positron emission tomography imaging of metabotropic glutamate receptor subtype 1 (mGluR1) in rodent brain” (J Med Chem, 2012).

pIC50, pKi: −log10 of the molar value. Activity calls are given as the source filed them. The rule behind the calls is not given here.

The target in data set [1] is Metabotropic glutamate receptor 1 (Rattus norvegicus) (UniProt P23385). The experiment in a line: Binding affinity to mGluR1 in Sprague-Dawley rat striatum after 30 mins by autoradiography in presence of JNJ16259685. Particulars: tested as the 11C-labelled form.
Metabotropic glutamate receptor 1 (Rattus norvegicus), sequence (P23385 19-1199 limits assumed): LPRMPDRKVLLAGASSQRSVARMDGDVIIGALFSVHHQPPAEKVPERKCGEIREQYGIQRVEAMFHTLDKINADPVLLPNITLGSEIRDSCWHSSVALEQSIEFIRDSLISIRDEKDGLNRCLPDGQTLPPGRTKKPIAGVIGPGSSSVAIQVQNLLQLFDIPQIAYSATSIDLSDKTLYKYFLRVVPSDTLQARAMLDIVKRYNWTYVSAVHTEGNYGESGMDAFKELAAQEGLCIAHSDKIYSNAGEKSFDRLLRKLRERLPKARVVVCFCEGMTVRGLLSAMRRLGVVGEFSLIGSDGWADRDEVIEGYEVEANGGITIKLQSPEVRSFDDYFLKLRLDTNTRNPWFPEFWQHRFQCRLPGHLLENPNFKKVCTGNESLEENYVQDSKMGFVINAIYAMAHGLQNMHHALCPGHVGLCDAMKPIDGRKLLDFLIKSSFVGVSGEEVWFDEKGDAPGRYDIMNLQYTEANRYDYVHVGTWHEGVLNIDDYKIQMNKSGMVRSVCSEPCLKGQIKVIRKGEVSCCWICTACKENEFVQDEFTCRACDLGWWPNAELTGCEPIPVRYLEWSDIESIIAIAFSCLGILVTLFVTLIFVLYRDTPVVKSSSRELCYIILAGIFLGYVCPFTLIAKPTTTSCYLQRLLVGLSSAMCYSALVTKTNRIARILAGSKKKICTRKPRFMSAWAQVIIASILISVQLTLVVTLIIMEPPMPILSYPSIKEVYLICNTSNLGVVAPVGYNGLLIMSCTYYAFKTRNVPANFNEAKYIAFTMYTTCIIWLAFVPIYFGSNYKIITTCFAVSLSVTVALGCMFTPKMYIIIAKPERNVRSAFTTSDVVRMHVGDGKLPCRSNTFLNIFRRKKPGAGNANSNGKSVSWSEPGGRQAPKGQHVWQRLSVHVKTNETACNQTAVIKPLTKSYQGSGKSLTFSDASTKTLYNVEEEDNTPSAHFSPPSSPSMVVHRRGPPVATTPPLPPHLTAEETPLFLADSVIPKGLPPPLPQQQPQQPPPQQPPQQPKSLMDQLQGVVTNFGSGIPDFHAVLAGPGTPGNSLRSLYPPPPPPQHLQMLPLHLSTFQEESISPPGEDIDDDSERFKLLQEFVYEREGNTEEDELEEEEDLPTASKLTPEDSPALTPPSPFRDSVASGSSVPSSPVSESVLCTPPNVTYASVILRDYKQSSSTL
A short description of data set [2]: Lipophilicity, log D of the compound in octanol-phosphate buffer at pH 7.4 by Shake flask method. It counts as physicochemical. The method in brief: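 Radioligand shaken with n-octanol and 0.1 M sodium phosphate buffer pH 7.4 (3.0 g each), vortex 3 min room temperature, centrifuged 2330g 5 min; phases weighed and counted, octanol repartitioned until constant. LogD = log(cpm/g octanol / cpm/g buffer); triplicate.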

In data set [3] the target is Metabotropic glutamate receptor 1 (Rattus norvegicus, UniProt P23385). The experiment in a line: Displacement of 4-[18F]fluoro-N-[4-(6-(isopropylamino)pyrimidin-4-yl)-1,3-thiazol-2-yl]-N-methylbenzamide from mGluR1 in Sprague-Dawley rat brain homogenates after 1 hr. Format: tissue-based. In a few lines: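 Rat whole-brain homogenate (washed pellets in 50 mM Tris-HCl pH 7.4, 120 mM NaCl; diluted to 100 mg/mL in Tris-HCl with NaCl, KCl, MgCl₂, CaCl₂) incubated 1 h, room temperature with [¹⁸F]-ligand (3 nM in PBS) and competitor […] in 0.1% DMSO. Filtration on PEI-treated GF/C, gamma counting; Kd by Scatchard; IC50/Ki by nonlinear regression; duplicate, mean SE.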
Metabotropic glutamate receptor 1, sequence (P23385 whole entry): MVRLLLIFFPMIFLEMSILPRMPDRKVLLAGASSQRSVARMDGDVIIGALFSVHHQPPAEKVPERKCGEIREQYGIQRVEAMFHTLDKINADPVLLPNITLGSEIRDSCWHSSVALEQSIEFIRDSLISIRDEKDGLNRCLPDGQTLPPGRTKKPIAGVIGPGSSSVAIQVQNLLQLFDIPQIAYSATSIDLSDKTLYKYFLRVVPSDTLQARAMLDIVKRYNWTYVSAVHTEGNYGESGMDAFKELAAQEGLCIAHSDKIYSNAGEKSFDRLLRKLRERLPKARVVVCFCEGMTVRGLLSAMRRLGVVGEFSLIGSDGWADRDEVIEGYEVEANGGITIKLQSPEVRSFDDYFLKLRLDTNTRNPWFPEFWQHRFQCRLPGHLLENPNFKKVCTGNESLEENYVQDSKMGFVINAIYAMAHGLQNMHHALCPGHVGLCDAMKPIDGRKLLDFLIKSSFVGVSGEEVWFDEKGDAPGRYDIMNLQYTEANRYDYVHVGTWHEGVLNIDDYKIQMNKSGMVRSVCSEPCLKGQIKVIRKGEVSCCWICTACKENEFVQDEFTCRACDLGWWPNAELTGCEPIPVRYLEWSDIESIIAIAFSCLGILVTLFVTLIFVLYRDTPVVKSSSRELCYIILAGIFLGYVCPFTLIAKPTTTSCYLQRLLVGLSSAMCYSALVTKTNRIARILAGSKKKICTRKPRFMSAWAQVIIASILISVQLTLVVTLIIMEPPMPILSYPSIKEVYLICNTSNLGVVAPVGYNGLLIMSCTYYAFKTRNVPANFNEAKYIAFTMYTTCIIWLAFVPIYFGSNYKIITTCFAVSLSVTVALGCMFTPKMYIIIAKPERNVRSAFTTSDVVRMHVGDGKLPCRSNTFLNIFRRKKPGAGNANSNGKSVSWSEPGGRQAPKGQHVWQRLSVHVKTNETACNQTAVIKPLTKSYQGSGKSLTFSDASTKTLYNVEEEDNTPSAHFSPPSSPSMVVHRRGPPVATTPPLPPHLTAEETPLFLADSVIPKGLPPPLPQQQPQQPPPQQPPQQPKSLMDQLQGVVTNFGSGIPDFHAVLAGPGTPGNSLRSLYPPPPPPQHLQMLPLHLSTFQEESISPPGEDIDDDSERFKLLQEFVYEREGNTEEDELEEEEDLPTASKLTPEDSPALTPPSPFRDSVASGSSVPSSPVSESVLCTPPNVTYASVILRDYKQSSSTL

The target of data set [4] is Metabotropic glutamate receptor 1 (Rattus norvegicus) (UniProt P23385). The experiment in a line: Binding affinity to mGluR1 in Sprague-Dawley rat brain at 9.2 MBq after 30 mins by autoradiography relative to control in presence of JNJ16259685. Format: tissue-based. Particulars: 9.2 M, tested as the 11C-labelled form. In a few lines:
(§1)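 Rat brain sections (20 μm) were preincubated 20 min at room temperature in 50 mM Tris-HCl pH 7.4 with 1.2 mM MgCl₂ and 2 mM CaCl₂. They were then incubated 30 min at room temperature in fresh buffer with the ¹¹C radioligand (9.2 MBq, 0.5 nM), with or without JNJ-16259685 (1 μM) to define specific binding. Sections were washed 3 × 5 min in cold buffer, dipped in cold water and dried with cold air.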

Data set [5] has the same target. The experiment in a line: Binding affinity to mGluR1 in Sprague-Dawley rat cerebellum at 0.4 MBq after 30 mins by autoradiography.
Data set [6] deals with Metabotropic glutamate receptor 5 (Rattus norvegicus, UniProt P31424). As to the kind of experiment: Displacement of [11C]-ABP688 from mGluR5 in Sprague-Dawley rat brain homogenates after 1 hr by gamma counting. It counts as tissue-based. In a few lines: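 mGluR5 competition in same rat brain homogenate, run as mGluR1 assay but with [¹¹C]ABP688-type radioligand: 1 h room temperature incubation, filtration through PEI-treated glass fiber filters, gamma counting, nonlinear regression for IC50.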
Metabotropic glutamate receptor 5, sequence (P31424 whole entry): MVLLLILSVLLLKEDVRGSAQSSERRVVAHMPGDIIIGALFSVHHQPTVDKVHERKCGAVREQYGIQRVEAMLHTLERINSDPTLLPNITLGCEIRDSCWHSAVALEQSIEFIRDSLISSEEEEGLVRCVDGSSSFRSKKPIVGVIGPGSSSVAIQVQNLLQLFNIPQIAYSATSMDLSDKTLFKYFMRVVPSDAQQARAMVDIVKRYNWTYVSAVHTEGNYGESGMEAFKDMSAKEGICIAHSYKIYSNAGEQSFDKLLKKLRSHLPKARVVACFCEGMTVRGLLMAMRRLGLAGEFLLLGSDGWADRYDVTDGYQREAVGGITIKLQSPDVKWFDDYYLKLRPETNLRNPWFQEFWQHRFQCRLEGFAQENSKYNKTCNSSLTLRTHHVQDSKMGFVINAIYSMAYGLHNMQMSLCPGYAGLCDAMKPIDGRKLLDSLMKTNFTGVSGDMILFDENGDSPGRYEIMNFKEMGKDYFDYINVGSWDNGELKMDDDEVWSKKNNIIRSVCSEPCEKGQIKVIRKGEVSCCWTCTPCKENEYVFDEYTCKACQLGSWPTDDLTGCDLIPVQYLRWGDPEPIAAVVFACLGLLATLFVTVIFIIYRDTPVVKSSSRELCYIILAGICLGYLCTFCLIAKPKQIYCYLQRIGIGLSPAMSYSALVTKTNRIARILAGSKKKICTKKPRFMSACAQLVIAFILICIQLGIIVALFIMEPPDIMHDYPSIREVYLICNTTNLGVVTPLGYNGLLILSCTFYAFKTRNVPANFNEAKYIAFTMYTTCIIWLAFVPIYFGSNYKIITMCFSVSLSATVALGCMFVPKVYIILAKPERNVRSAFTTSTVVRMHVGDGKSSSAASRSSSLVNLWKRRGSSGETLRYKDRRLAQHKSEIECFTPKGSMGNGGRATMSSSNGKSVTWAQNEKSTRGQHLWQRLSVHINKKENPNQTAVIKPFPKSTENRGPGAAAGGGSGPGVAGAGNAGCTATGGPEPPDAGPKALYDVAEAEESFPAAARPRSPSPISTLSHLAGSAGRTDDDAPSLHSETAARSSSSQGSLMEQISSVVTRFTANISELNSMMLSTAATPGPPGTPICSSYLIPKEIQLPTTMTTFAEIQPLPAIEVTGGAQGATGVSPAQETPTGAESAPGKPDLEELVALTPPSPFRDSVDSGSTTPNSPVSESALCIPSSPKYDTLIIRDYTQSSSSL
In general terms: Loss of bound radioactivity is the signal in a displacement assay; it reports binding, not function.

Data set [7] addresses Metabotropic glutamate receptor 1 (Rattus norvegicus) (UniProt P23385). The experiment in a line: Binding affinity to mGluR1 in Sprague-Dawley rat cerebellum at 9.2 MBq after 30 mins by autoradiography. The conditions noted are these: 9.2 M, tested as the 11C-labelled form. The method in brief: as §1
Data set [8] has the same target. As to the kind of experiment: Binding affinity to mGluR1 in Sprague-Dawley rat thalamus at 0.4 MBq after 30 mins by autoradiography. The method in brief:
(§2)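 Sections were 20 μm rat brain slices, preincubated 20 min at room temperature in 50 mM Tris-HCl pH 7.4 containing 1.2 mM MgCl₂ and 2 mM CaCl₂. Incubation was 30 min at room temperature with an ¹⁸F radioligand at 0.4 MBq (5 pM or 4 pM), with or without JNJ-16259685 (1 μM). Sections were washed 3 × 5 min in cold buffer, rinsed in cold distilled water and air-dried cold.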

The target is the same in data set [9]. As to the kind of experiment: Binding affinity to mGluR1 in Sprague-Dawley rat brain stem at 9.2 MBq after 30 mins by autoradiography. It counts as tissue-based. Particulars: 9.2 M, tested as the 11C-labelled form. In a few lines: as §1
Data set [10] shares this target. As to the kind of experiment: Binding affinity to mGluR1 in Sprague-Dawley rat thalamus after 30 mins by autoradiography in presence of JNJ16259685. Particulars: tested as the 11C-labelled form.
Data set [11] has the same target. The experiment in a line: Binding affinity to mGluR1 in Sprague-Dawley rat cerebellum at 0.4 MBq after 30 mins by autoradiography in presence of JNJ16259685.
Data set [12] has the same target. As to the kind of experiment: Binding affinity to mGluR1 in Sprague-Dawley rat thalamus at 9.2 MBq after 30 mins by autoradiography. The conditions noted are these: 9.2 M, tested as the 11C-labelled form. In a few lines:
as §1

The target is the same in data set [13]. The experiment in a line: Binding affinity to mGluR1 in Sprague-Dawley rat striatum at 9.2 MBq after 30 mins by autoradiography relative to control in presence of JNJ16259685. Particulars: 9.2 M, tested as the 11C-labelled form. The method in brief: as §1
For data set [14] the target is unchanged. As to the kind of experiment: Binding affinity to mGluR1 in Sprague-Dawley rat brain stem after 30 mins by autoradiography in presence of JNJ16259685. Particulars: tested as the 11C-labelled form.
Data set [15] shares this target. The experiment in a line: Binding affinity to mGluR1 in Sprague-Dawley rat cerebellum at 9.2 MBq after 30 mins by autoradiography relative to control in presence of JNJ16259685. The conditions noted are these: 9.2 M, tested as the 11C-labelled form. In a few lines:
as §1

For data set [16] the target is unchanged. The experiment in a line: Binding affinity to mGluR1 in Sprague-Dawley rat brain stem at 0.4 MBq after 30 mins by autoradiography. It counts as tissue-based.
Data set [17] shares this target. As to the kind of experiment: Binding affinity to mGluR1 in Sprague-Dawley rat thalamus at 9.2 MBq after 30 mins by autoradiography relative to control in presence of JNJ16259685. Particulars: 9.2 M, tested as the 11C-labelled form. In a few lines:
as §1

Data set [18] has the same target. The experiment in a line: Binding affinity to mGluR1 in Sprague-Dawley rat brain stem at 9.2 MBq after 30 mins by autoradiography relative to control in presence of JNJ16259685. It counts as tissue-based. Particulars: 9.2 M, tested as the 11C-labelled form. In a few lines: as §1
Data set [19] has the same target. The experiment in a line: Binding affinity to mGluR1 in Sprague-Dawley rat striatum at 0.4 MBq after 30 mins by autoradiography. The method in brief: as §2
Data set [20] has the same target. As to the kind of experiment: Binding affinity to mGluR1 in Sprague-Dawley rat striatum at 9.2 MBq after 30 mins by autoradiography. Particulars: 9.2 M, tested as the 11C-labelled form. In a few lines:
as §1

Data set [21] has the same target. As to the kind of experiment: Binding affinity to mGluR1 in Sprague-Dawley rat thalamus at 0.4 MBq after 30 mins by autoradiography in presence of JNJ16259685. The conditions noted are these: 0.4 M, tested as the 18F-labelled form. The method in brief:
as §2

Data set [22] shares this target. As to the kind of experiment: Binding affinity to mGluR1 in Sprague-Dawley rat brain stem at 0.4 MBq after 30 mins by autoradiography in presence of JNJ16259685. It counts as tissue-based. Particulars: 0.4 M, tested as the 18F-labelled form. The method in brief:
as §2

Data set [23] has the same target. As to the kind of experiment: Binding affinity to mGluR1 in Sprague-Dawley rat striatum at 0.4 MBq after 30 mins by autoradiography in presence of JNJ16259685. Particulars: 0.4 M, tested as the 18F-labelled form. In a few lines: as §2
Setting [24] is: 9.2 M, in the assay text read “9.2 MBq” for “0.4 MBq”, tested as the 11C-labelled form.
[25] abbreviates: 0.4 M, tested as the 18F-labelled form.

For orientation: logD means lipophilicity at a set pH, counting ionised and neutral species. A low value points to a more hydrophilic compound. One may read the pIC50 as the negative decadic logarithm of the IC50, by convention in mol/L. In general, pKi refers to −log10 of the Ki, conventionally taken in molar units. A low value points to a high Ki. For the molecule `COc1ccc(C(=O)N(C)c2nc(-c3cc(NC(C)C)ncn3)cs2)cc1`, the result in [1], in data set [10], in data set [11] (setting [24]) and in data set [14] was inactive. This molecule displayed a logD in data set [2] of 2.57. Also, the figures for the pIC50 in [3] and in data set [6] were 7.49 and under 5.00, respectively. This molecule also showed a pKi in [3] of 7.90. For the same molecule, the Activity is over 70% in [4]; 30% in data set [13]; 30% in data set [15]; 30% in [17]; 30% in [18]. Moreover, the result in [5] (setting [24]), in [7], in data set [8] (setting [24]), in data set [9], in data set [12] and in [16] (setting [24]) was Active. The outcome in data set [19] (setting [24]) and in [20] was Active.
Regarding `CC(C)Nc1cc(-c2csc(N(C)C(=O)c3ccc(OCCCF)cc3)n2)ncn1`, the outcome in data set [21], in [22], in [23] and in data set [11] (setting [25]) was inactive. In [2], this molecule yielded a logD of 2.8. Moreover, the pIC50 in data set [3] and in data set [6] was under 5.00 each time. For the same molecule, the pKi in [3] is under 5.30. Moreover, the outcome in [5] (setting [25]), in [8] (setting [25]), in data set [16] (setting [25]) and in [19] (setting [25]) was Active.
`CC(C)Nc1cc(-c2csc(N(C)C(=O)c3ccc(OCCF)cc3)n2)ncn1`: the result in data set [21], in [22], in data set [23] and in data set [11] (setting [25]) was inactive. For the same molecule, in data set [2], the logD is 2.59. Also, the pIC50 was 6.40 in data set [3] and under 5.00 in data set [6]. In data set [3], this molecule showed a negative-log Ki (pKi) of 6.82. The outcome in data set [5] (setting [25]), in [8] (setting [25]), in [16] (setting [25]) and in data set [19] (setting [25]) was Active.
In turn, `CC(C)Nc1cc(-c2csc(N(C)C(=O)c3ccc(F)cc3)n2)ncn1` returned a logD in [2] of 1.45. In data set [3], this molecule had a pIC50 of 7.86 and a pKi of 8.27. Also, the negative-log IC50 (pIC50) in data set [6] was under 5.00.
